Results on 24 compounds are retold here after ChEMBL document CHEMBL1131523 (J Med Chem, 1998).

Each structure is given as a SMILES string. Peptide text beside a SMILES is read from it.

A short description of data set [1]: compound was evaluated for rate constant of transfer (log K1) at pH 7.4. It is filed as ADME. The essentials: (§1)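 Transfer rate constants were measured in a triphasic water/octanol/water system (Kochi's flask). Compound in 40 mL of 0.06 mol L-1 phosphate buffer sat in compartment A, and 40 mL of the same buffer at the same pH sat in compartment B. 80 mL octanol was layered over both compartments.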

A short description of data set [2]: Partition coefficient (logD1.0). It is filed as physicochemical. The settings on record: octanol/water, pH 1. The gist of the method: (§2)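 log D measured in n-octanol/aqueous phosphate buffer (0.02 mol L-1) by centrifugal partition chromatography in a multilayer coil separator–extractor at room temperature. UV detection was at the pH-dependent λmax. log D was computed from solute and solvent-front retention times, flow rate and column capacity. t0 came from K2Cr2O7 (pH > 4.5), CoCl2 (acidic pH) or biphenyl.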

The nature of data set [3]: compound was evaluated for rate constant of transfer (log K1) at pH 1.0. Format: ADME. The gist of the method:
as §1

The nature of data set [4]: (§3) Partition coefficient (logD3.0). It is filed as physicochemical. The settings on record: octanol/water, pH 3.
Data set [5] in a line: compound was evaluated for reverse occurs for the rate constant(log K-1) at pH 1.0. It is filed as ADME. The following applies: buffer. The gist of the method: as §1
Data set [6] in a line: compound was evaluated for reverse occurs for the rate constant(log K-1) at pH 7.4. The settings on record: buffer. It is filed as ADME. The essentials:
as §1

Data set [7] can be described thus: compound was evaluated for rate constant of transfer (log K1) at pH 3.0. Format: ADME. The essentials:
as §1

A short description of data set [8]: compound was evaluated for reverse occurs for the rate constant(log K-1) at pH 3.0. It is filed as ADME. The settings on record: buffer. The essentials:
as §1

The nature of data set [9]: compound were evaluated for rate constant of transfer (log K1) at pH 7.4. It is filed as ADME. The gist of the method:
as §1

A short description of data set [10]: Partition coefficient (logD9.4). The settings on record: octanol/water, pH 9.4.
Data set [11] can be described thus: as §3. The following applies: octanol/water, pH 3.
The nature of data set [12]: Partition coefficient (logD1.5). The settings on record: octanol/water, pH 1.5.
Data set [13] is described as follows: Partition coefficient (logD6.8). The following applies: octanol/water, pH 6.8.
The nature of data set [14]: Pharmacokinetic parameter :volume apparent of distribution was reported. It is filed as ADME, organism-based. The following applies: in vivo.
Data set [15] in a line: Pharmacokinetic parameter :drug bound to plasma was reported. It is filed as ADME, cell-free.
Data set [16] can be described thus: Pharmacokinetic parameter :half life in humans was reported. It is filed as ADME, organism-based. The following applies: human, in vivo; read-out: T1/2 beta (converted).
Data set [17] is described as follows: compound was evaluated for saturable association constant (nKa) of isolated serum protein LDL.
A short description of data set [18]: compound was evaluated for saturable association constant (nKa) of isolated serum protein VLDL.
Data set [19] in a line: (§4) Partition coefficient (logD7.4). Format: physicochemical. The settings on record: octanol/water, pH 7.4.
The nature of data set [20]: Partition coefficient between dodecane and water (logDdod7.4). Format: physicochemical. The settings on record: pH 7.4.
The nature of data set [21]: Lipophilicity parameter log Pdod N. It is filed as physicochemical. The following applies: dodecane/water.
The nature of data set [22]: Lipophilicity parameter log Poct N. The settings on record: octanol/water.
The nature of data set [23]: Partition coefficient (logD4.6). It is filed as physicochemical. The following applies: octanol/water, pH 4.6. The essentials: as §2
Data set [24] is described as follows: compound was evaluated for rate constant of transfer (log K1) at pH 8.8. It is filed as ADME. The essentials:
as §1

Data set [25] in a line: compound was evaluated for reverse occurs for the rate constant(log K-1) at pH 8.8. The following applies: buffer. Format: ADME. The gist of the method: as §1
The nature of data set [26]: compound was evaluated for rate constant of transfer (log K1) at pH 4.6. It is filed as ADME. The gist of the method:
as §1

The nature of data set [27]: compound was evaluated for reverse occurs for the rate constant(log K-1) at pH 4.6. Format: ADME. The settings on record: buffer. The gist of the method:
as §1

A short description of data set [28]: as §4. The following applies: octanol/water, pH 7.4. Format: physicochemical. The essentials:
as §2
The source holds these as a separate data set.

On to `CN(C(=O)C1=C(O)c2ccccc2S(=O)(=O)N1C)c1ccccn1`, for which the “Log K1” value is -1.22 in [1], -1.51 in data set [3] and -1.19 in data set [7]. The logD in data set [2] was -0.12; in [4] it was 0.14; in data set [4] (read-out: logD) it was 0.14. The “Log K-1” value is recorded as -1.69 in [5], -1.73 in data set [6] and -1.63 in data set [8].
On to `COC1=C(C(=O)Nc2ccccn2)N(C)S(=O)(=O)c2ccccc21`, for which the “Log K1” value in data set [3] is recorded as -1.32. The logD in data set [4] (read-out: logD) amounted to 0.07. For the same compound, in data set [5], the “Log K-1” value is -1.69.
For `CC(C)C[C@H](N)C(=O)N[C@@H](Cc1ccccc1)C(=O)O` (H-Leu-Phe-OH), the “Log K1” value in data set [1] is listed as -2.55. Moreover, in [6], the “Log K-1” value is reported as -1.77.
Take `N[C@@H](Cc1ccccc1)C(=O)N[C@@H](Cc1ccccc1)C(=O)O` (H-Phe-Phe-OH): the “Log K1” value in data set [9] is -2.29. The logD in data set [4] (read-out: logD) is -1.02. In addition, the “Log K-1” value in data set [6] is -1.57.
Turning to `N[C@@H](Cc1c[nH]c2ccccc12)C(=O)N[C@@H](Cc1ccccc1)C(=O)O` (H-Trp-Phe-OH), the “Log K1” value in data set [1] is on record as -1.94. For the same compound, in data set [4] (read-out: logD), the logD was -0.52. Besides, in data set [6], the “Log K-1” value is -1.74.
Consider `N[C@@H](Cc1c[nH]c2ccccc12)C(=O)N[C@@H](Cc1ccc(O)cc1)C(=O)O` (H-Trp-Tyr-OH), for which the “Log K1” value in data set [1] is on record as -2.73. For the same compound, the logD in data set [4] (read-out: logD) is -1.38. The “Log K-1” value in data set [6] is -1.72.
Take `Cc1ccc(/C(=C\CN2CCCC2)c2cccc(/C=C/C(=O)O)n2)cc1` [ACRIVASTINE]: the logD in data set [10] is 0.24; in data set [11], -0.48; in [12] it was -0.93; in [4] (read-out: logD) it was 0.86; in [13] it was -0.03.
`COc1ccc(CCN2CCC(Nc3nc4ccccc4n3Cc3ccc(F)cc3)CC2)cc1` [ASTEMIZOLE]: in data set [14], the Vd is 48 L/kg. The compound further returned a B in data set [15] of 96%. Moreover, the half-life in data set [16] is 26 h.
`CN1CCCC(n2nc(Cc3ccc(Cl)cc3)c3ccccc3c2=O)CC1` (stereo unspecified) [AZELASTINE]: the Vd in data set [14] turned out to be 14.5 L/kg. The half-life in data set [16] was 25 h.
Regarding `CN(C)CCC(c1ccc(Br)cc1)c1ccccn1` (stereo unspecified) [BROMPHENIRAMINE], in [14], the Vd turned out to be 10 L/kg. The B in [15] is 72%. Further, the half-life in [16] was 24.9 h.
Taken in the same sequence, the figures for `CC(C)(C(=O)O)c1ccc(C(=O)CCCN2CCC(OC(c3ccccc3)c3ccccc3)CC2)cc1` [CAREBASTINE] were 2.4 L/kg, 98% and 16 h.
Take `O=C(O)COCCN1CCN(C(c2ccccc2)c2ccc(Cl)cc2)CC1` (stereo unspecified) [CETIRIZINE]: the nKa in [17] is 2.21 M/M; in data set [18] it was 289 M/M.
As to `CN(C)CCC(c1ccc(Cl)cc1)c1ccccn1` (stereo unspecified) [CHLORPHENIRAMINE], in data set [14], the Vd stood at 5.9 L/kg. In [15], this compound yielded a B of 72%.
For `CN(C)CCOC(c1ccccc1)c1ccccc1` [DIPHENHYDRAMINE], in [15], the B worked out at 98%.
On the same count and under the same terms, to `CC(C)(C(=O)O)c1ccc(C(O)CCCN2CCC(C(O)(c3ccccc3)c3ccccc3)CC2)cc1` (stereo unspecified) [FEXOFENADINE] belongs 65%.
As for `OCCOCCN1CCN(C(c2ccccc2)c2ccc(Cl)cc2)CC1` (stereo unspecified) [HYDROXYZINE], the logD amounted to 3.1 in [19] and 0.9 in [20]. Besides, the Vd in [14] is 30.5 L/kg. Moreover, in data set [21], the “Log Pdod N” value is reported as 1.25. Also, in data set [22], the logP was determined as 3.5. Moreover, the half-life in data set [16] was 20 h.
On to `CC(CCc1ccccc1)NCC(O)c1ccc(O)c(C(N)=O)c1` (stereo unspecified) [LABETALOL], for which the logD was -0.8 in [23] and 1.03 in [4] (read-out: logD). In addition, the “Log K1” value is listed as -0.89 in [24] and -2.07 in [26]. Besides, the “Log K-1” value in data set [25] is reported as -2.22; in [27], -1.58.
In [15], `CCOC(=O)N1CCC(=C2c3ccc(Cl)cc3CCc3cccnc32)CC1` [LORATADINE] yielded a B of 97%.
In the case of `CNCc1ccccc1` [N-BENZYLMETHYLAMINE], the “Log K1” value in data set [1] is -0.78. For the same compound, the logD in data set [4] (read-out: logD) was 0.86. For the same compound, the “Log K-1” value in data set [6] is -1.94.
Taken in the same sequence, the figures for `Oc1ccccc1` [PHENOL] were -0.68, 1.54 and -2.5.
For `CN1C(C(=O)Nc2ccccn2)=C(O)c2ccccc2S1(=O)=O` [PIROXICAM], the values for the logD in data set [28], in data set [2] and in data set [4] (read-out: logD) were -0.08, 0.63 and 1.43, respectively. The “Log K1” value in data set [1] is -1.53; in data set [3], -1; in data set [7] it was -0.69. Moreover, the results for the “Log K-1” value in data set [5], in [6] and in data set [8] were -1.93, -1.75 and -2.42, respectively.
For the compound `c1ccncc1` [PYRIDINE], the “Log K1” value in data set [1] is given as -0.83. Also, in [6], the “Log K-1” value is given as -1.7.
For the compound `CC(C)(C)c1ccc(C(O)CCCN2CCC(C(O)(c3ccccc3)c3ccccc3)CC2)cc1` (stereo unspecified) [TERFENADINE], the Vd in [14] was 2.9 L/kg. This compound registered a B in data set [15] of 98%. Also, in [16], the half-life is 23 h.
As to `Cc1ccc(/C(=C\CN2CCCC2)c2ccccn2)cc1` [TRIPROLIDINE], in data set [14], the Vd came to 8.7 L/kg. The compound further gave a B in [15] of 90%. In addition, the half-life in [16] is 30 h.
